Screening data from PubChem.
PP5 primary: blocks human protein phosphatase 5 activity. P53041. inhibition, % at 6.7 µM. purified PP5c, OMFP substrate fluorescence. hit rate 0.18% among 320,000;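 active means inhibition above the campaign's mean inhibition across all tested compounds plus 3 SD, cut at about 9.5% in these data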
p-CIP stab down: p/CIP protein destabilization | Q05BA5 | F442A p/CIP-EGFP cells, EGFP fluorescence, 16 h | decrease of EGFP signal, % at 10 µM | hit rate 0.01% among 290,000;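 active means EGFP signal decrease of at least 30% at 10 µM or well 3 SD below plate mean, unless failing retest; inactive means the rest, including hits failing retest or dose response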
T cruzi repl: blocks replication of Trypanosoma cruzi; inhibition, % (test concentration not listed); hit rate 1.4% among 300,000; T. cruzi beta-gal in NIH3T3, luminescence, 90 h;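 active means mean inhibition across valid replicates above about 55%, limit read from the data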;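 further: signal also drops with host cell toxicity which is not excluded here; higher percent means less beta-gal luminescence so fewer parasites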
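Read-out: Parasite load inhibition, % | Test system: Mouse NIH/3T3 fibroblasts infected with β-gal-expressing T. cruzi Tulahuen C4 | Amount: 5,000 cells/well | Medium: DMEM, 2% fetal bovine serum | Signal: GalScreen β-gal luminescence, detergent lysis, 60 min | Timing: 3 h attach, ≥90 h co-culture | Also added: Tulahuen C4 trypomastigotes, 5000/well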
H9c2 protect: modulators protecting cardiomyocytes from myocardial damage | H9c2 cardiomyocytes, H2O2 injury protection, ATPLite, 2 h | protection from H2O2 cell death, % at 20 µM | hit rate 0.63% among 360,000;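 active means compounds giving at least 50% protection of heart cells from peroxide-induced death in the single-dose screen, raw or plate-pattern-corrected value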
JMJD2C inh: inhibitors of human GASC-1 (JMJD2C) demethylase; GST-JMJD2C(1-420) H3K9me3 demethylation, DELFIA europium; inhibition, % at 2.35 µM; Q9H3R0; hit rate 0.069% among 330,000;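 active means more than half of a compound's replicate wells show inhibition beyond 50%, single wells judged on their own value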;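 further: signal counts dimethyl H3K9 product captured on neutravidin plate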
Fh CTSL1 inh: counter-screen for PFM18AAP inhibitors: inhibitors of F. hepatica cathepsin L1; recombinant F. hepatica cathepsin L1, Z-Leu-Arg-MCA fluorescence; inhibition, % at 5.96 µM; hit rate 0.49% among 300,000; AID 1906;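 active means inhibition above the mean of all tested compounds plus 3 SD, set per screening campaign, cut at about 17% in these data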
PP5 conf: PP5 (human) inhibition, confirmation | shares compounds with PP5 primary | Purified PP5, fluorogenic phosphatase substrate, fluorescence | inhibition, % at 6.7 µM | hit rate 22% among 460 | AID 2331; in the data active means inhibition above about 9.5%
PP1 inh counter: inhibits human PP1 phosphatase in PP5 counter-screen | shares compounds with PP5 primary | PP1 enzyme, fluorescent phosphatase substrate | inhibition, % at 6.7 µM | hit rate 4% among 460; in the data active means inhibition above about 16%
Target sequence (P62136 whole entry, looked up): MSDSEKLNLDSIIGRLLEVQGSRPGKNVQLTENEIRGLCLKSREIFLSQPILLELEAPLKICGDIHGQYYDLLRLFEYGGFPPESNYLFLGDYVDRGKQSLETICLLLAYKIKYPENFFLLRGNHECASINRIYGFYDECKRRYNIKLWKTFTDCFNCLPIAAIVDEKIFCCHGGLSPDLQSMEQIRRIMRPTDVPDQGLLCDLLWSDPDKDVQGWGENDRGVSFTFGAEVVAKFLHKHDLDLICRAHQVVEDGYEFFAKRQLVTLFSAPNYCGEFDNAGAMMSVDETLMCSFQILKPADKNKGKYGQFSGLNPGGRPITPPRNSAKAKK
Hits are given with their value; 0 = inactive; - = no result shown; ! = a repeat was not active. The list is not random: actives were taken first. Their share in the collection is about 2.4%.

SMILES	PP5 primary	p-CIP stab down	T cruzi repl	H9c2 protect	JMJD2C inh	Fh CTSL1 inh	PP5 conf	PP1 inh counter
COc1cc(C=O)ccc1OC(=O)Nc1ccccc1	12	-	0	0	0	0	0	0
COC(=O)CCC(=O)OC1(C)C(=O)C=C2C=C(C3CC3)N(CCCOC(C)C)C=C2C1=O (stereo not drawn)	10.4	0	0	0	0	0	35.0	0
CN(CCOc1ccccc1)C(=O)C1CCC(=O)N(CCN2CCOCC2)C1 (stereo not drawn)	0	0	0	0	0	0	-	-
CCOC(=O)C1(Cc2ccccc2)CCCN(S(=O)(=O)N(C)C)C1 (stereo not drawn)	0	0	0	0	0	0	-	-
O=C(Nc1ccc(O)cc1)C1CCCO1 (stereo not drawn)	11	0	0	0	0	0	0	0
CCOc1ccc(C2c3cc(OC)c(OC)cc3CC(=O)N2c2ccc(OC)cc2)cc1 (stereo not drawn)	9.7	0	0	0	0	0	0	0
Clc1ccc(OCCn2ccnc2)cc1Cl	10.0	0	59.2	0	0	0	0	0
CCc1ccc(NC(=O)CN(CC(=O)Nc2ccc(CC)cc2)CC(C)O)cc1 (stereo not drawn)	11.5	0	0	0	0	0	0	0
CCc1ccc(CN(C)C(=O)CCc2nc3ccccc3n(-c3ccc(OC)cc3)c2=O)cc1	10	0	0	0	0	0	0	0
CCNS(=O)(=O)c1ccc(C(=O)OCc2cc(=O)oc3cc(OC)ccc23)cc1	0	0	0	0	0	0	-	-
COC(=O)CCC(=O)OC1(C)C(=O)C2=CN(CC(C)C)C(c3ccc(OC)cc3)=CC2=C(Br)C1=O (stereo not drawn)	14.7	0	0	-	0	0	30.8	0
O=C(C1CCC(CNS(=O)(=O)c2ccccc2)CC1)N1CCCCC1 (stereo not drawn)	9.9	0	0	0	0	0	0	0
Cn1nc([N+](=O)[O-])nc1Oc1ccc2ccccc2c1	0	0	0	0	0	0	-	-
COC(=O)C1=C(CSc2nccn2C)NC(=O)NC1c1cc(C)ccc1C (stereo not drawn)	9.9	0	0	0	0	0	0	0
COc1ccc2[nH]c(=O)c(CN(Cc3cccs3)S(=O)(=O)c3c(C)ccc4nsnc34)cc2c1	9.8	0	0	68.8	0	0	0	0
CCOc1ccc(-c2[nH]ncc2Oc2cccc(OC)c2)c(O)c1	11.8	0	0	0	0	0	0	0
Cc1cc(Nc2ccc(Br)cc2)nc(-c2ccccc2O)n1	0	0	0	0	0	0	-	-
COC(=O)c1ccc(NC(=O)C2C3C=CC(O3)C2C(=O)O)cc1 (stereo not drawn)	21.5	0	0	0	0	0	0	0
O=C1N=c2ccccc2=C1c1sc(Nc2ccc(O)cc2)nc1O	-	0	-	0	-	-	-	-
Cc1cccc(CN2CCN(C3CN(Cc4ccc(F)cc4)S(=O)(=O)C3)CC2)c1 (stereo not drawn)	-	-	-	0	-	-	-	-
Cc1ccc(S(=O)(=O)/N=C2/C=C(Sc3ncn[nH]3)C(=O)c3ccccc32)cc1	12.8	0	-	0	0	106.6	23.4	24.3
COc1ccccc1NC(=O)C1C2C=CC(O2)C1C(=O)O (stereo not drawn)	15.1	0	0	-	0	0	0	0
N#Cc1cnn(-c2ccc([N+](=O)[O-])cc2[N+](=O)[O-])c1N	-	-	-	0	-	-	-	-
N#CC1=C(N)OC2=C(C(=O)CCC2)[C@]12C(=O)N(CC(N)=O)c1ccccc12	0	0	0	0	0	0	-	-
CSc1ccc(S(=O)(=O)NCC(=O)OCC(=O)N2CCCC2=O)cc1[N+](=O)[O-]	0	-	0	0	0	0	-	-
SMILES	PP5 primary	p-CIP stab down	T cruzi repl	H9c2 protect	JMJD2C inh	Fh CTSL1 inh	PP5 conf	PP1 inh counter
CCN(CC)S(=O)(=O)c1ccc(N2CCCC2)c(NC(=O)C2=NN(c3ccccc3)C(=O)CC2)c1	0	-	-	0	0	-	-	-
C=C(C)CSC1=C(C#N)C(c2ccsc2)CC(=O)N1 (stereo not drawn)	10.7	0	0	0	0	0	0	0
CC(=O)n1cc([C@@H]2C=C(C(=O)N3CCOCC3)O[C@H](OCc3ccc(CO)cc3)C2)c2ccccc21	0	0	0	0	0	0	-	-
COc1ccc(S(=O)(=O)Nc2cc3c4c(c2)C(C)C(=O)N4CCC3)cc1OC (stereo not drawn)	0	-	0	0	0	0	-	-
COc1ccc(-c2cc(-c3c(O)c(OC)c4occc4c3OC)[nH]n2)cc1	11	0	0	0	0	0	0	0
Cc1nc2c(-c3ccc(F)cc3)c(C)nn2c(C)c1CCC(=O)Nc1ccccc1	0	0	0	0	0	0	-	-
